Results on 15 compounds are retold here after ChEMBL document CHEMBL3244258, “Derivatives of tetrahydro-1,4-benzodiazepines as potential antihypertensive agents” (1977).

For assay [1], the system named is Rattus norvegicus. The assay can be described thus: Antihypertensive activity in left kidney ligation and contralateral nephrectomy-induced hypertensive Sprague-Dawley rat model assessed as change in systolic blood pressure at 75 mg/kg, po administered via stomach tube. It counts as functional, Artery. The essentials:
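Conscious female rats made hypertensive by figure-8 ligature of left kidney, contralateral nephrectomy 1 week later. Dosed orally by stomach tube. Systolic pressure measured at the tail with occluding and sensing cuffs and a pressure transducer, before dosing and 1.5 and 4 h after. Values are group means of 4 or 8 rats.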

The subject of assay [2] is Rattus norvegicus. Description: Antihypertensive activity in pithed rat assessed as change in sympathetic outflow activation-induced systemic pressor response at 20 mg/kg, iv at 2.5 Hz frequency. Format: functional. The essentials:
(§1)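 Pithed-rat preparation under ether anesthesia with artificial respiration, pretreated with atropine 1 mg/kg and d-tubocurarine chloride 1 mg/kg. Sympathetic outflow activated electrically at 2.5, 5 or 10 Hz. Carotid pressure responses taken before and after one or more test doses given via jugular vein. Reported as percent change in pressor response.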

For assay [3], the system named is Rattus norvegicus. Description: Antihypertensive activity in pithed rat assessed as change in sympathetic outflow activation-induced systemic pressor response at 10 mg/kg, iv at 2.5 Hz frequency. Format: functional. The essentials: as §1
In assay [4] the test system is Rattus norvegicus. The assay can be described thus: Antihypertensive activity in pithed rat assessed as change in sympathetic outflow activation-induced systemic pressor response at 20 mg/kg, iv at 5 Hz frequency. Format: functional. The essentials:
as §1

In assay [5] the test system is Rattus norvegicus. The assay can be described thus: Antihypertensive activity in pithed rat assessed as change in sympathetic outflow activation-induced systemic pressor response at 10 mg/kg, iv at 5 Hz frequency. Format: functional. The essentials:
as §1

Assay [6] concerns Rattus norvegicus. The assay can be described thus: Antihypertensive activity in pithed rat assessed as change in sympathetic outflow activation-induced systemic pressor response at 20 mg/kg, iv at 10 Hz frequency. Format: functional. The essentials: as §1
For assay [7], the system named is Rattus norvegicus. Description: Antihypertensive activity in pithed rat assessed as change in sympathetic outflow activation-induced systemic pressor response at 10 mg/kg, iv at 10 Hz frequency. It counts as functional. The essentials:
as §1

The test system of assay [8] is Rattus norvegicus. The assay can be described thus: Antihypertensive activity in pithed rat assessed as change in phenylephrine-induced systemic pressor response at 20 mg/kg, iv in presence of 2 mg/kg phenylephrine. Format: functional. The essentials:
(§2)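 Ether-anesthetized, artificially respired rats pretreated with atropine 1 mg/kg and d-tubocurarine chloride 1 mg/kg. Carotid arterial pressure recorded; drugs given into the jugular vein. Pressor responses to iv phenylephrine measured before and after one or more iv doses of test compound. Reported as percent change in response.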

In assay [9] the test system is Rattus norvegicus. Description: Antihypertensive activity in pithed rat assessed as change in phenylephrine-induced systemic pressor response at 10 mg/kg, iv in presence of 2 mg/kg phenylephrine. Format: functional. The essentials: as §2
Assay [10] deals with Rattus norvegicus. Description: Antihypertensive activity in pithed rat assessed as change in phenylephrine-induced systemic pressor response at 20 mg/kg, iv in presence of 4 mg/kg phenylephrine. It counts as functional. The essentials:
as §2

The subject of assay [11] is Rattus norvegicus. The assay can be described thus: Antihypertensive activity in pithed rat assessed as change in phenylephrine-induced systemic pressor response at 10 mg/kg, iv in presence of 4 mg/kg phenylephrine. Format: functional. The essentials: as §2
The subject of assay [12] is Rattus norvegicus. The assay can be described thus: Antihypertensive activity in pithed rat assessed as change in sympathetic outflow activation-induced systemic pressor response at 30 mg/kg, iv at 2.5 Hz frequency. Format: functional. The essentials: as §1
Assay [13] has as its system Rattus norvegicus. The assay can be described thus: Antihypertensive activity in pithed rat assessed as change in sympathetic outflow activation-induced systemic pressor response at 30 mg/kg, iv at 5 Hz frequency. Format: functional. The essentials:
as §1

In assay [14] the test system is Rattus norvegicus. Description: Antihypertensive activity in pithed rat assessed as change in sympathetic outflow activation-induced systemic pressor response at 30 mg/kg, iv at 10 Hz frequency. It counts as functional. The essentials:
as §1

In assay [15] the test system is Rattus norvegicus. Description: Antihypertensive activity in pithed rat assessed as change in phenylephrine-induced systemic pressor response at 30 mg/kg, iv in presence of 2 mg/kg phenylephrine. It counts as functional. The essentials:
as §2

Assay [16] has as its system Rattus norvegicus. The assay can be described thus: Antihypertensive activity in pithed rat assessed as change in phenylephrine-induced systemic pressor response at 30 mg/kg, iv in presence of 4 mg/kg phenylephrine. It counts as functional. The essentials:
as §2

Assay [17] deals with Rattus norvegicus. Description: Antihypertensive activity in pithed rat assessed as change in sympathetic outflow activation-induced systemic pressor response at 5 mg/kg, iv at 2.5 Hz frequency. It counts as functional. The essentials:
as §1

Assay [18] deals with Rattus norvegicus. The assay can be described thus: Antihypertensive activity in pithed rat assessed as change in sympathetic outflow activation-induced systemic pressor response at 15 mg/kg, iv at 2.5 Hz frequency. It counts as functional. The essentials:
as §1

Assay [19] concerns Rattus norvegicus. The assay can be described thus: Antihypertensive activity in pithed rat assessed as change in sympathetic outflow activation-induced systemic pressor response at 5 mg/kg, iv at 5 Hz frequency. It counts as functional. The essentials: as §1
The test system of assay [20] is Rattus norvegicus. The assay can be described thus: Antihypertensive activity in pithed rat assessed as change in sympathetic outflow activation-induced systemic pressor response at 15 mg/kg, iv at 5 Hz frequency. It counts as functional. The essentials: as §1
Assay [21] relates to Rattus norvegicus. Description: Antihypertensive activity in pithed rat assessed as change in sympathetic outflow activation-induced systemic pressor response at 5 mg/kg, iv at 10 Hz frequency. Format: functional. The essentials: as §1
The test system of assay [22] is Rattus norvegicus. Description: Antihypertensive activity in pithed rat assessed as change in sympathetic outflow activation-induced systemic pressor response at 15 mg/kg, iv at 10 Hz frequency. It counts as functional. The essentials:
as §1

Assay [23] has as its system Rattus norvegicus. The assay can be described thus: Antihypertensive activity in pithed rat assessed as change in phenylephrine-induced systemic pressor response at 5 mg/kg, iv in presence of 2 mg/kg phenylephrine. Format: functional. The essentials:
as §2

Assay [24] deals with Rattus norvegicus. Description: Antihypertensive activity in pithed rat assessed as change in phenylephrine-induced systemic pressor response at 15 mg/kg, iv in presence of 2 mg/kg phenylephrine. It counts as functional. The essentials:
as §2

In assay [25] the test system is Rattus norvegicus. The assay can be described thus: Antihypertensive activity in pithed rat assessed as change in phenylephrine-induced systemic pressor response at 5 mg/kg, iv in presence of 4 mg/kg phenylephrine. Format: functional. The essentials:
as §2

For assay [26], the system named is Rattus norvegicus. Description: Antihypertensive activity in pithed rat assessed as change in phenylephrine-induced systemic pressor response at 15 mg/kg, iv in presence of 4 mg/kg phenylephrine. Format: functional. The essentials: as §2
Assay [27] concerns Rattus norvegicus. Description: Antihypertensive activity in pithed rat assessed as change in sympathetic outflow activation-induced systemic pressor response at 40 mg/kg, iv at 2.5 Hz frequency. It counts as functional. The essentials:
as §1

Assay [28] relates to Rattus norvegicus. The assay can be described thus: Antihypertensive activity in pithed rat assessed as change in sympathetic outflow activation-induced systemic pressor response at 40 mg/kg, iv at 5 Hz frequency. It counts as functional. The essentials:
as §1

For assay [29], the system named is Rattus norvegicus. Description: Antihypertensive activity in pithed rat assessed as change in sympathetic outflow activation-induced systemic pressor response at 40 mg/kg, iv at 10 Hz frequency. It counts as functional. The essentials:
as §1

Assay [30] deals with Rattus norvegicus. Description: Antihypertensive activity in pithed rat assessed as change in phenylephrine-induced systemic pressor response at 40 mg/kg, iv in presence of 2 mg/kg phenylephrine. It counts as functional. The essentials: as §2
Assay [31] concerns Rattus norvegicus. Description: Antihypertensive activity in pithed rat assessed as change in phenylephrine-induced systemic pressor response at 40 mg/kg, iv in presence of 4 mg/kg phenylephrine. It counts as functional. The essentials: as §2
For assay [32], the system named is Rattus norvegicus. Description: Antihypertensive activity in pithed rat assessed as change in sympathetic outflow activation-induced systemic pressor response at 1 mg/kg, iv at 2.5 Hz frequency. It counts as functional. The essentials: as §1
Assay [33] concerns Rattus norvegicus. The assay can be described thus: Antihypertensive activity in pithed rat assessed as change in sympathetic outflow activation-induced systemic pressor response at 1 mg/kg, iv at 5 Hz frequency. It counts as functional. The essentials:
as §1

The test system of assay [34] is Rattus norvegicus. Description: Antihypertensive activity in pithed rat assessed as change in sympathetic outflow activation-induced systemic pressor response at 1 mg/kg, iv at 10 Hz frequency. It counts as functional. The essentials: as §1
Assay [35] concerns Rattus norvegicus. Description: Antihypertensive activity in pithed rat assessed as change in phenylephrine-induced systemic pressor response at 1 mg/kg, iv in presence of 4 mg/kg phenylephrine. It counts as functional. The essentials:
as §2

The test system of assay [36] is Rattus norvegicus. Description: Antihypertensive activity in pithed rat assessed as change in phenylephrine-induced systemic pressor response at 1 mg/kg, iv in presence of 2 mg/kg phenylephrine. It counts as functional. The essentials:
as §2

SMILES strings stand for the structures.

On to `N=C(N)N1CCNc2ccc(Cl)cc2C1.O=[N+]([O-])O`, for which the Activity in assay [1] is -34 mmHg.
Take `CN1CCN(C(=N)N)Cc2ccccc21.O=[N+]([O-])O`: the Activity in assay [1] was -60 mmHg; in assay [2], -83%; in [3], -73%; in assay [4] it was -83%; in assay [5] it was -67%; in [6], -82%. Further, the Activity in assay [7] was -57%; in [8], -26%; in assay [9], -14%; in [10], -20%; in [11], -5%.
Regarding `N=C(N)N1CCN2CCc3cccc(c32)C1.O=[N+]([O-])O`, in [1], the Activity is recorded as -12 mmHg.
`N=C(N)N1CCn2c3c(c4cccc(c42)C1)CCCC3.O=[N+]([O-])O`: in [1], the Activity was -8 mmHg.
As for `C[N+]1(C)CCNc2ccccc2C1.[I-]`, the Activity in [1] is -46 mmHg; in assay [3], 10%; in assay [12], -38%; in assay [5], 9%; in assay [13], -34%; in assay [7], 1%. Moreover, the Activity in assay [14] is -35%; in assay [9], 23%; in [15], 44%; in assay [11], 39%; in [16], 74%.
For `CN1CC[N+](C)(C)Cc2ccccc21.[I-]`, the Activity in [1] was -51 mmHg.
Consider `CC1CNc2ccccc2C[N+]1(C)C.[I-]` (centres undefined), for which the Activity in assay [1] was -4 mmHg.
Turning to `CCN1CC[N+](C)(CC)Cc2ccccc21.[I-]` (centres undefined), the Activity in assay [1] is given as -21 mmHg.
Still for that read-out and setting: in the case of `C[N+]1(C)CCNc2ccc(Cl)cc2C1.[I-]` it was -4 mmHg; in that of `COc1cc2c(cc1OC)NCC[N+](C)(C)C2.[I-]`, 2 mmHg.
As to `C[N+]1(C)CCN2CCc3cccc(c32)C1.[I-]`, the Activity in assay [1] was -48 mmHg; in assay [17], -42%; in assay [18] it was -93%; in assay [19], -40%; in [20] it was -87%; in assay [21] it was -47%. The Activity in assay [22] is -91%; in assay [23], 68%; in assay [24], 87%; in assay [25] it was 18%; in assay [26], 12%.
Turning to `C[N+]1(C)CCn2c3c(c4cccc(c42)C1)CCCC3.[I-]`, in [1], the Activity is recorded as 3 mmHg.
Same read-out and setting: in the case of `N/C(CN1CCNc2ccccc2C1)=N\O` it was -12 mmHg.
Consider `N=C(N)N1CCNc2ccccc2C1.O=[N+]([O-])O`, for which the Activity was -55 mmHg in assay [1]; -39% in assay [2]; -82% in assay [27]; -50% in assay [4]; -100% in [28]; -58% in assay [6]. Also, the Activity was -86% in assay [29]; 8% in assay [8]; 3% in assay [30]; 5% in [10]; 10% in assay [31].
On to `N=C(N)NCCN1CCCCCCC1` [GUANETHIDINE], for which the Activity in [17] is -100%; in [32], -85%; in assay [19] it was -100%; in [33] it was -72%; in assay [21] it was -94%; in assay [34], -65%. Besides, the Activity was 160% in assay [23], 57% in [35], 64% in assay [36] and 105% in assay [25].
